Active and inactive are the calls of the source. The calls are words filed in the database; no cut-off is given here.
How the values were obtained:
[1] = species on record: Homo sapiens; assay: Cell cycle arrest in human CL68 cells harbouring EGFR delE746-A750/T790M mutant assessed as increase in cells accumulation at G2/M phase at 0.4 to 0.8 uM incubated for 48 hrs by propidium iodide based flow cytometry; format: functional
Summary of the method: (§1)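 Cells plated at 3 × 10^5 per 6-cm dish and left overnight, then treated for 24 h and 48 h. Pellets fixed in 70% ethanol and stained with 40 µg/ml propidium iodide plus 20 µg/ml RNase A, 30 min on ice in the dark. DNA content read on a FACSCalibur flow cytometer.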

[2] = tested on: MDA-MB-231; assay: Antiproliferative activity against human MDA-MB-231 cells assessed as reduction in cell viability incubated for 72 hrs by MTT assay; format: functional, cell-based; details: MDA-MB-231, 72 h
Summary of the method: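 MTT viability assay after 72 h of drug exposure. Cells seeded at 5000 per well in 10% FBS and left overnight, then treated in 5% FBS. MTT added for 1 h, dye dissolved in DMSO, absorbance read at 570 nm. Viability given relative to vehicle-treated cells.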

[3] = target: Hepatocyte growth factor receptor (Homo sapiens) (UniProt P08581); assay: Induction of c-MET degradation in human PC9 cells harbouring EGFR delE746-A750 assessed as reduction in c-Met expression at 0.2 to 0.6 uM incubated for 48 hrs by Western blot analysis; format: cell-based
Summary of the method: (§2)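 After 48 h treatment, cells were scraped and lysed in 1% SDS, 50 mM Tris-HCl pH 8.0, 10 mM EDTA with protease and phosphatase inhibitors. Lysates sonicated, protein measured by BCA, equal amounts run on SDS-PAGE and blotted to nitrocellulose. Primary antibodies (EGFR, c-Met, S473-Akt, Akt, GAPDH) used at 1:1000 overnight at 4 °C, HRP secondaries at 1:5000, ECL detection.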

[4] = target: Hepatocyte growth factor receptor (Homo sapiens) (UniProt P08581); assay: Induction of c-MET degradation in human MDA-MB-231 cells assessed as reduction in c-Met expression incubated for 48 hrs by immunoblot analysis; format: cell-based; summary of the method: as §2
[5] = tested on: NCI-H1975; assay: Antitumor activity against human NCI-H1975 cells harbouring EGFR L858R/T790M double mutant xenografted in athymic Nude-Foxn1nu BALB/c mouse assessed as tumor growth inhibition at 50 mg/kg, po administered once daily via gavage for 20 days measured twice a week by caliper method relative to control; format: functional; details: 480 h, read-out: TGI
[6] = tested on: NCI-H1975; assay: Cell cycle arrest in human NCI-H1975 cells harbouring EGFR L858R/T790M double mutant assessed as increase in cells accumulation at G2/M phase at 0.2 to 0.6 uM incubated for 48 hrs by propidium iodide based flow cytometry; format: functional; summary of the method: as §1
[7] = tested on: Epidermal growth factor receptor (Homo sapiens), P00533 [L858R,T790M]; assay: Induction of EGFR L858R/T790M double mutant degradation in human NCI-H1975 cells assessed as change in EGFR expression at 0.2 to 0.6 uM incubated for 48 hrs by RT-PCR analysis; format: cell-based
Summary of the method: (§3)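 Total RNA extracted with TRIzol from H1975 and A549 cells treated at 0.2–0.6 µM. EGFR and c-Met mRNA assessed by RT-PCR.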

[8] = Antiproliferative activity against human CL68 cells harbouring EGFR delE746-A750/T790M mutant assessed as reduction in cell viability incubated for 72 hrs by MTT assay; format: functional, cell-based
[9] = tested on: NCI-H1975; assay: Antiproliferative activity against human NCI-H1975 cells harbouring EGFR L858R/T790M double mutant assessed as reduction in cell viability incubated for 48 hrs by MTT assay; format: functional, cell-based; details: NCI-H1975, 48 h
Summary of the method: (§4)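 Cells seeded at 5000 per well in 10% FBS and left overnight, then exposed to agent or DMSO in 5% FBS for 48 h. MTT added for 1 h, dye dissolved in DMSO, absorbance read at 570 nm. Viability given as percent of vehicle control. At least three independent experiments, means ± SD.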

[10] = tested on: Epidermal growth factor receptor (Homo sapiens), P00533 [UNDEFINED MUTATION]; assay: Induction of EGFR E746-A750 deletion/T790M mutant degradation in human CL68 cells assessed as Akt phosphorylation at 0.4 to 0.8 uM incubated for 48 hrs by Western blot analysis; format: cell-based; summary of the method: as §2
[11] = tested on: PC-9; assay: Antiproliferative activity against human PC9 cells harbouring EGFR delE746-A750 mutant assessed as reduction in cell viability incubated for 72 hrs by MTT assay; format: functional, cell-based; details: PC-9, 72 h
[12] = tested on: A549; assay: Cell cycle arrest in human A549 cells assessed as increase in accumulation of cells at G2/M phase at 0.2 to 0.6 uM incubated for 48 hrs by propidium iodide based flow cytometry; format: functional; summary of the method: as §1
[13] = tested on: NCI-H1975; assay: Antitumor activity against human NCI-H1975 cells harbouring EGFR L858R/T790M double mutant xenografted in orally dosed athymic Nude-Foxn1nu BALB/c mouse assessed as tumor growth inhibition administered once daily via gavage for 20 days measured twice a week by caliper method; format: functional, organism-based
Summary of the method: (§5)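 Female Balb/c nude mice, 5 weeks old, injected subcutaneously in the right flank with 10^6 H1975 cells in 0.1 ml. Randomized at about 50 mm3, n = 8 per group. Gavaged once daily for 20 days with vehicle (10% DMSO/0.1% Tween 80/0.5% methylcellulose in sterile water) or 50 or 150 mg/kg. Calipers, V = width² × length × 0.52; volume and body weight twice weekly; Student's t-test.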

[14] = target: Hepatocyte growth factor receptor (Homo sapiens) (UniProt P08581); assay: Induction of c-MET degradation in human NCI-H1975 cells harbouring EGFR L858R/T790M double assessed as reduction in c-Met expression at 0.2 to 0.6 uM incubated for 48 hrs by Western blot analysis; format: cell-based; summary of the method: as §2
[15] = target: Hepatocyte growth factor receptor (Homo sapiens) (UniProt P08581); assay: Effect on c-MET degradation in wild type human A549 cells assessed as reduction in c-Met mRNA expression at 0.2 to 0.6 uM incubated for 48 hrs by RT-PCR analysis; format: cell-based; summary of the method: as §3
[16] = target: Epidermal growth factor receptor (Homo sapiens) (UniProt P00533); assay: Effect on EGFR degradation in wild type human A549 cells assessed as reduction in EGFR mRNA expression at 0.2 to 0.6 uM incubated for 48 hrs by RT-PCR analysis; format: cell-based; summary of the method: as §3
[17] = tested on: A549; assay: Antiproliferative activity against wild type human A549 cells assessed as reduction in cell viability incubated for 72 hrs by MTT assay; format: functional, cell-based; details: A549, 72 h
[18] = target: Hepatocyte growth factor receptor (Homo sapiens) (UniProt P08581); assay: Induction of c-MET degradation in human CL68 cells harbouring EGFR delE746-A750/T790M assessed as reduction in c-Met expression at 0.2 to 0.6 uM incubated for 48 hrs by Western blot analysis; format: cell-based; summary of the method: as §2
[19] = tested on: PC-9; assay: Antiproliferative activity against human PC9 cells harbouring EGFR delE746-A750 mutant assessed as reduction in cell viability incubated for 48 hrs by MTT assay; format: functional, cell-based; details: PC-9, 48 h; summary of the method: as §4
[20] = target: Hepatocyte growth factor receptor (Homo sapiens) (UniProt P08581); assay: Induction of c-MET degradation in wild type human A549 cells assessed as reduction in c-Met expression at 0.2 to 0.6 uM incubated for 48 hrs by immunoblot analysis; format: cell-based; summary of the method: as §2
[21] = tested on: NCI-H1975; assay: Antitumor activity against human NCI-H1975 cells harbouring EGFR L858R/T790M double mutant xenografted in athymic Nude-Foxn1nu BALB/c mouse assessed as tumor growth inhibition at 150 mg/kg, po administered once daily via gavage for 20 days measured twice a week by caliper method relative to control; format: functional; details: 480 h, read-out: TGI; summary of the method: as §5

Sequence of Hepatocyte growth factor receptor (Homo sapiens) (P08581 whole entry): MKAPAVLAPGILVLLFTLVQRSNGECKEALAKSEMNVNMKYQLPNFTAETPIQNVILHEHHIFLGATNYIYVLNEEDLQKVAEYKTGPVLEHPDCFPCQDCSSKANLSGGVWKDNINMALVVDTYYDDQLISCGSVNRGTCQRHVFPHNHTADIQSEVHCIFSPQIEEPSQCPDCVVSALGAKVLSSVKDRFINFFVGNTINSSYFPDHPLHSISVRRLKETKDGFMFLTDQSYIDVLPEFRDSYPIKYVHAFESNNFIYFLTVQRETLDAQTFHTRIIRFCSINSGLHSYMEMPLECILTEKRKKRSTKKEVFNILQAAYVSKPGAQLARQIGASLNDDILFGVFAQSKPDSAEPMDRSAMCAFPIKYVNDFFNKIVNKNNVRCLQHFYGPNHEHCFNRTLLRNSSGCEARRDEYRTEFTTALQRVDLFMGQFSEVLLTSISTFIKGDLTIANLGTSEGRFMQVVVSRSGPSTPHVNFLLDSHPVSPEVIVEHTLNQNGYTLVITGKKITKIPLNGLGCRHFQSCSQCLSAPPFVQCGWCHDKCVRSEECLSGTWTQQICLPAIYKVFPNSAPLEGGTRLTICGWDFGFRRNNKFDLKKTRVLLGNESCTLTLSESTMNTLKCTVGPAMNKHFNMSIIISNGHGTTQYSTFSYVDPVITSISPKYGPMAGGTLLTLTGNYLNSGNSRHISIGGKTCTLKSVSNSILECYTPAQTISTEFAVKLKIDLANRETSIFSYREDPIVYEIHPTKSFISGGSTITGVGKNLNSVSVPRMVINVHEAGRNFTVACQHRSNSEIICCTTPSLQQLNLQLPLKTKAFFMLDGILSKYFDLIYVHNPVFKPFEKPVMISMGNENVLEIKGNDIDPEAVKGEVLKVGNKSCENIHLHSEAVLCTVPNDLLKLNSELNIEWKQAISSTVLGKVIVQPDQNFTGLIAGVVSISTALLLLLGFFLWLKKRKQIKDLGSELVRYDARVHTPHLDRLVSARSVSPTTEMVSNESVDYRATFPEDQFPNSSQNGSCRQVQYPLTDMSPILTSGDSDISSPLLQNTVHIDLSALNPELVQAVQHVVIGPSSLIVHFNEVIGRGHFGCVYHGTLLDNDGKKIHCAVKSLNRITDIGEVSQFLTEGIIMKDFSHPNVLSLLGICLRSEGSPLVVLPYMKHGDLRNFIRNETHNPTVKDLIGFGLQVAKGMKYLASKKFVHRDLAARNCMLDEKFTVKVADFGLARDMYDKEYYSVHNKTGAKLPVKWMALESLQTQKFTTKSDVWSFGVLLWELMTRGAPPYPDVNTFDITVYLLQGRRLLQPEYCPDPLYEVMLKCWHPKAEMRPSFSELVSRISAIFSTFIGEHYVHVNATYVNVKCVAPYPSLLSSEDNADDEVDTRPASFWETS

## O=C(Nc1cccc(-c2nc(-c3ccc(NC(=O)c4cccnc4)cc3Cl)no2)c1)Nc1ccc(NC(=O)C2CC2)c(C(F)(F)F)c1
[1]
  Activity: Active
[2]
  IC50: 200 nM
[3]
  Activity: Active
[4]
  Activity: Active
[5]
  inhibition in vivo at 50 mg/kg: 29 to 37%
[6]
  Activity: Active
[7]
  Activity: inactive
[8]
  IC50: 400 nM
[9]
  IC50: 300 nM
[10]
  Activity: inactive
[11]
  IC50: 500 nM
[12]
  Activity: Active
[13]
  TGI: Dose-dependent effect
[14]
  Activity: Active
[15]
  Activity: inactive
[16]
  Activity: inactive
[17]
  IC50: 200 nM
[18]
  Activity: Active
[19]
  IC50: 600 nM
[20]
  Activity: Active
[21]
  inhibition in vivo at 150 mg/kg: 60%

— ChEMBL document CHEMBL4359903, “1,2,4-Oxadiazole derivatives targeting EGFR and c-Met degradation in TKI resistant NSCLC” (Eur J Med Chem, 2019)
